Experimental data published in ChEMBL document CHEMBL1134691, “3-Phenyl-5-acyloxymethyl-2H,5H-furan-2-ones: synthesis and biological activity of a novel group of potential antifungal drugs” (2001).
Converted amounts (≈) assume the structure as drawn.

Legend:
[1] = tested on: Candida parapsilosis; assay: Inhibition of Candida parapsilosis ATCC 22019 growth for 48 hours in vitro.; format: functional; conditions: Lodderomyces parapsilosis, ATCC 22019, 48 h
Summary of the method: (§1)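 NCCLS M27-A broth microdilution in RPMI 1640 with L-glutamine and 0.165 M MOPS, pH 7.0. Isolates kept on Sabouraud dextrose agar. Inoculum 5 × 10^3 cfu/mL final. Compounds were diluted in DMSO (≤2% final) and tested in 2-fold dilutions of 1000–0.24 µmol/L. Incubation at 35 °C, OD540 read at 24 and 48 h. MIC = 80% growth inhibition versus control; assays run twice in duplicate.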

[2] = tested on: Candida parapsilosis; assay: Inhibition of Candida parapsilosis ATCC 22019 growth for 24 hours in vitro.; format: functional; conditions: Lodderomyces parapsilosis, ATCC 22019, 24 h; summary of the method: as §1
[3] = tested on: Candida tropicalis; assay: Inhibition of Candida tropicalis 156 growth for 24 hours in vitro.; format: functional; summary of the method: as §1
[4] = Inhibition of Trichophyton mentagrophytes 445 growth for 120 hours in vitro.; format: functional, Arthroderma benhamiae; conditions: Trichophyton benhamiae, 120 h; read-out: MIC
Summary of the method: (§2)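 Dermatophyte grown in MOPS-buffered (0.165 M, pH 7.0) RPMI 1640 containing L-glutamine, in an M27-A microdilution format. Inoculum 5 × 10^3 cfu/mL final. Compounds from DMSO stocks (≤2% final), 2-fold dilutions 1000–0.24 µmol/L. Incubated at 35 °C, growth judged visually at 72 and 120 h. MIC endpoint is 80% inhibition relative to control; measured twice in duplicate.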

[5] = tested on: Candida albicans; assay: Inhibition of Candida albicans ATCC 90028 for 48 hours in vitro.; format: functional; conditions: ATCC 90028, 48 h; summary of the method: as §1
[6] = tested on: Trichosporon beigelii; assay: Inhibition of Trichosporon beigelli 1188 for 24 hours in vitro.; format: functional; conditions: Trichosporon beigelii, 24 h; read-out: MIC
Summary of the method: (§3)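 Microdilution following NCCLS M27-A. Medium: RPMI 1640 with L-glutamine, 0.165 M MOPS, pH 7.0. Final inoculum 5 × 10^3 cfu/mL. Compounds dissolved in DMSO, final ≤2%, serially halved from 1000 to 0.24 µmol/L. Incubated at 35 °C and read at 24 and 48 h. MIC defined as 80% inhibition of control growth; run twice in duplicate.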

[7] = tested on: Lichtheimia corymbifera; assay: In vitro inhibition of Absidia corymbifera 272 growth for 48 hours.; format: functional; conditions: Lichtheimia corymbifera, 48 h; read-out: MIC
Summary of the method: (§4)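 Filamentous isolates tested by microdilution per NCCLS M27-A in RPMI 1640 plus L-glutamine, buffered with 0.165 M MOPS to pH 7.0. Final inoculum 5 × 10^3 cfu/mL. Compounds in DMSO (final ≤2%), 2-fold series over 1000–0.24 µmol/L. Plates held at 35 °C and read visually after 24 and 48 h. MIC taken as 80% inhibition of control growth; determined twice in duplicate.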

[8] = tested on: Candida tropicalis; assay: Inhibition of Candida tropicalis 156 growth for 48 hours in vitro.; format: functional; summary of the method: as §1
[9] = tested on: Aspergillus fumigatus; assay: Inhibition of Aspergillus fumigatus 231 growth for 48 hours in vitro.; format: functional; conditions: Aspergillus fumigatus, 48 h; read-out: MIC; summary of the method: as §4
[10] = tested on: Candida albicans; assay: Inhibition of Candida albicans ATCC 90028 for 24 hours in vitro.; format: functional; conditions: ATCC 90028, 24 h; summary of the method: as §1
[11] = tested on: Trichosporon beigelii; assay: Inhibition of Trichosporon beigelli 1188 for 48 hours in vitro.; format: functional; conditions: Trichosporon beigelii, 48 h; read-out: MIC; summary of the method: as §3
[12] = tested on: Pichia kudriavzevii; assay: Inhibition of Candida krusei ATCC 6258 growth for 24 hours in vitro.; format: functional; conditions: ATCC 6258, 24 h; summary of the method: as §1
[13] = tested on: Candida albicans; assay: Inhibition of Candida albicans ATCC 44859 growth for 48 hours in vitro.; format: functional; conditions: Candida albicans, ATCC 44859, 48 h; read-out: MIC; summary of the method: as §1
[14] = tested on: Clavispora lusitaniae; assay: Inhibition of Candida lusitaniae 2446/I growth for 24 hours in vitro.; format: functional; conditions: Clavispora lusitaniae, 24 h; read-out: MIC; summary of the method: as §1
[15] = Inhibition of Trichophyton mentagrophytes 445 growth for 72 hours in vitro.; format: functional, Arthroderma benhamiae; conditions: Trichophyton benhamiae, 72 h; read-out: MIC; summary of the method: as §2
[16] = tested on: Nakaseomyces glabratus; assay: Inhibition of Candida glabrata 20/I growth for 48 hours in vitro.; format: functional; conditions: Nakaseomyces glabratus, 48 h; read-out: MIC; summary of the method: as §1
[17] = tested on: Pichia kudriavzevii; assay: Inhibition of Candida krusei ATCC 6258 growth for 48 hours in vitro.; format: functional; conditions: ATCC 6258, 48 h; summary of the method: as §1
[18] = tested on: Aspergillus fumigatus; assay: Inhibition of Aspergillus fumigatus 231 growth for 24 hours in vitro.; format: functional; conditions: Aspergillus fumigatus, 24 h; read-out: MIC; summary of the method: as §4
[19] = tested on: Pichia kudriavzevii; assay: Inhibition of Candida krusei E28 growth for 24 hours in vitro.; format: functional; summary of the method: as §1
[20] = tested on: Nakaseomyces glabratus; assay: Inhibition of Candida glabrata 20/I growth for 24 hours in vitro.; format: functional; conditions: Nakaseomyces glabratus, 24 h; read-out: MIC; summary of the method: as §1
[21] = tested on: Pichia kudriavzevii; assay: Inhibition of Candida krusei E28 growth for 48 hours in vitro.; format: functional; summary of the method: as §1
[22] = tested on: Candida albicans; assay: Inhibition of Candida albicans ATCC 44859 growth for 24 hours in vitro.; format: functional; conditions: Candida albicans, ATCC 44859, 24 h; read-out: MIC; summary of the method: as §1
[23] = tested on: Clavispora lusitaniae; assay: Inhibition of Candida lusitaniae 2446/I growth for 48 hours in vitro.; format: functional; conditions: Clavispora lusitaniae, 48 h; read-out: MIC; summary of the method: as §1
[24] = tested on: Lichtheimia corymbifera; assay: In vitro inhibition of Absidia corymbifera 272 growth for 24 hours.; format: functional; conditions: Lichtheimia corymbifera, 24 h; read-out: MIC; summary of the method: as §4
[25] = Candida tropicalis, 24 h, read-out: MIC
[26] = Candida albicans, read-out: MIC
[27] = Candida tropicalis, 48 h, read-out: MIC
[28] = Pichia kudriavzevii, read-out: MIC
[29] = Pichia kudriavzevii, 24 h, read-out: MIC
[30] = Pichia kudriavzevii, 48 h, read-out: MIC

Row | Structure (SMILES) | MIC [4] | MIC [6] | MIC [7] | MIC [9] | MIC [11] | MIC [13] | MIC [14] | MIC [15] | MIC [16] | MIC [18] | MIC [20] | MIC [22] | MIC [23] | MIC [24] | MIC ([1]; read-out: MIC) | MIC ([2]; read-out: MIC) | MIC [3, 25] | MIC [5, 26] | MIC [8, 27] | MIC [10, 26] | other results
1 | COc1ccc(C2=CC(CO)OC2=O)cc1 (stereo not given) | 62.5 µM (≈ 13.8 µg/mL) | 500 µM (≈ 110 µg/mL) | 62.5 µM (≈ 13.8 µg/mL) | 500 µM (≈ 110 µg/mL) | 1000 µM (≈ 220 µg/mL) | 62.5 µM (≈ 13.8 µg/mL) | 31.2 µM (≈ 6.88 µg/mL) | 15.6 µM (≈ 3.44 µg/mL) | 250 µM (≈ 55.1 µg/mL) | 125 µM (≈ 27.5 µg/mL) | 125 µM (≈ 27.5 µg/mL) | 15.6 µM (≈ 3.44 µg/mL) | 125 µM (≈ 27.5 µg/mL) | 31.2 µM (≈ 6.88 µg/mL) | – | – | – | – | – | – | MIC [1]: 500 µM (≈ 110 µg/mL); MIC [2]: 250 µM (≈ 55.1 µg/mL); MIC [3]: 125 µM (≈ 27.5 µg/mL); MIC [5]: 62.5 µM (≈ 13.8 µg/mL); MIC [8]: 250 µM (≈ 55.1 µg/mL); MIC [10]: 31.2 µM (≈ 6.88 µg/mL); MIC [12]: 62.5 µM (≈ 13.8 µg/mL); MIC [17]: 125 µM (≈ 27.5 µg/mL); MIC [19]: 62.5 µM (≈ 13.8 µg/mL); MIC [21]: 125 µM (≈ 27.5 µg/mL)
2 | O=C1OC(COC(=O)c2ccc(Cl)cc2)C=C1c1cccc(Cl)c1 (stereo not given) | 3.91 µM (≈ 1.42 µg/mL) | 7.81 µM (≈ 2.84 µg/mL) | 15.6 µM (≈ 5.68 µg/mL) | 3.91 µM (≈ 1.42 µg/mL) | 15.6 µM (≈ 5.68 µg/mL) | 3.91 µM (≈ 1.42 µg/mL) | 7.81 µM (≈ 2.84 µg/mL) | 1.95 µM (≈ 0.708 µg/mL) | 1.95 µM (≈ 0.708 µg/mL) | 1.95 µM (≈ 0.708 µg/mL) | 1.95 µM (≈ 0.708 µg/mL) | 1.95 µM (≈ 0.708 µg/mL) | 15.6 µM (≈ 5.68 µg/mL) | 3.91 µM (≈ 1.42 µg/mL) | 31.2 µM (≈ 11.3 µg/mL) | 7.81 µM (≈ 2.84 µg/mL) | 15.6 µM (≈ 5.68 µg/mL) | 7.81 µM (≈ 2.84 µg/mL) | 31.2 µM (≈ 11.3 µg/mL) | 7.81 µM (≈ 2.84 µg/mL) | MIC [12, 28]: 7.81 µM (≈ 2.84 µg/mL); MIC [17, 28]: 15.6 µM (≈ 5.68 µg/mL); MIC [19, 29]: 15.6 µM (≈ 5.68 µg/mL); MIC [21, 30]: 15.6 µM (≈ 5.68 µg/mL)
3 | O=C1OC(CO)C=C1c1cccc(Cl)c1 (stereo not given) | 15.6 µM (≈ 3.51 µg/mL) | 250 µM (≈ 56.2 µg/mL) | 500 µM (≈ 112 µg/mL) | 125 µM (≈ 28.1 µg/mL) | 1000 µM (≈ 225 µg/mL) | 62.5 µM (≈ 14 µg/mL) | 250 µM (≈ 56.2 µg/mL) | 15.6 µM (≈ 3.51 µg/mL) | 62.5 µM (≈ 14 µg/mL) | 31.2 µM (≈ 7.02 µg/mL) | 62.5 µM (≈ 14 µg/mL) | 31.2 µM (≈ 7.02 µg/mL) | 1000 µM (≈ 225 µg/mL) | 125 µM (≈ 28.1 µg/mL) | 1000 µM (≈ 225 µg/mL) | 500 µM (≈ 112 µg/mL) | 500 µM (≈ 112 µg/mL) | 250 µM (≈ 56.2 µg/mL) | > 1000 µM | 250 µM (≈ 56.2 µg/mL) | MIC [12, 28]: 1000 µM (≈ 225 µg/mL); MIC [17, 28]: > 1000 µM; MIC [19, 29]: 1000 µM (≈ 225 µg/mL); MIC [21, 30]: > 1000 µM
4 | COc1ccc(C2=CC(COC(C)=O)OC2=O)cc1 (stereo not given) | 7.81 µM (≈ 2.05 µg/mL) | 62.5 µM (≈ 16.4 µg/mL) | 62.5 µM (≈ 16.4 µg/mL) | 31.2 µM (≈ 8.2 µg/mL) | 62.5 µM (≈ 16.4 µg/mL) | 15.6 µM (≈ 4.1 µg/mL) | 31.2 µM (≈ 8.2 µg/mL) | 7.81 µM (≈ 2.05 µg/mL) | 31.2 µM (≈ 8.2 µg/mL) | 3.91 µM (≈ 1.03 µg/mL) | 31.2 µM (≈ 8.2 µg/mL) | < 0.98 µM | 62.5 µM (≈ 16.4 µg/mL) | 62.5 µM (≈ 16.4 µg/mL) | 62.5 µM (≈ 16.4 µg/mL) | 31.2 µM (≈ 8.2 µg/mL) | 31.2 µM (≈ 8.2 µg/mL) | 31.2 µM (≈ 8.2 µg/mL) | 62.5 µM (≈ 16.4 µg/mL) | 31.2 µM (≈ 8.2 µg/mL) | MIC [12, 28]: 62.5 µM (≈ 16.4 µg/mL); MIC [17, 28]: 125 µM (≈ 32.8 µg/mL); MIC [19, 29]: 62.5 µM (≈ 16.4 µg/mL); MIC [21, 30]: 125 µM (≈ 32.8 µg/mL)
5 | CC(C)(C)C(=O)OCC1C=C(c2cccc(Cl)c2)C(=O)O1 (stereo not given) | 1.95 µM (≈ 0.602 µg/mL) | 3.91 µM (≈ 1.21 µg/mL) | 15.6 µM (≈ 4.83 µg/mL) | 3.91 µM (≈ 1.21 µg/mL) | 15.6 µM (≈ 4.83 µg/mL) | 3.91 µM (≈ 1.21 µg/mL) | 3.91 µM (≈ 1.21 µg/mL) | 1.95 µM (≈ 0.602 µg/mL) | < 0.98 µM | < 0.98 µM | < 0.98 µM | < 0.98 µM | 7.81 µM (≈ 2.41 µg/mL) | 7.81 µM (≈ 2.41 µg/mL) | 15.6 µM (≈ 4.83 µg/mL) | 7.81 µM (≈ 2.41 µg/mL) | 7.81 µM (≈ 2.41 µg/mL) | 7.81 µM (≈ 2.41 µg/mL) | 15.6 µM (≈ 4.83 µg/mL) | 3.91 µM (≈ 1.21 µg/mL) | MIC [12, 28]: 7.81 µM (≈ 2.41 µg/mL); MIC [17, 28]: 7.81 µM (≈ 2.41 µg/mL); MIC [19, 29]: 7.81 µM (≈ 2.41 µg/mL); MIC [21, 30]: 15.6 µM (≈ 4.83 µg/mL)
